Experimental data published in ChEMBL document CHEMBL1141908, “Inositol tripyrophosphate: a new membrane permeant allosteric effector of haemoglobin” (2005).
Where “and” joins values, the source holds several entries; their conditions need not be identical. Identical values can stand only once.

Key:
[1] = target: Hemoglobin beta chain (Mus musculus) (UniProt P02089); experiment: In vitro P50 value of free haemoglobin of murine was determined after incubation with compound (concentration 60 mM); assay type: functional
Method in brief: (§1)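 Free haemoglobin (human or murine) was mixed with a 60 mM compound solution adjusted to pH 6.9–7.1. Oxy-Hb dissociation curves were recorded on a Hemox Analyzer. P50 is the O2 partial pressure at 50% Hb saturation, and the shift is expressed as a percentage of untreated Hb. Means of three to ten P50 values were calculated, depending on the compound and species.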

[2] = target: Hemoglobin beta chain (Mus musculus) (UniProt P02089); experiment: In vitro percent P50 value of free haemoglobin of murine was determined after incubation with compound (concentration 60 mM); assay type: functional; method in brief: as §1
Mus musculus [3] = species on record: Mus musculus; experiment: In vitro P50 value of whole blood of murine was determined after incubation with compound (concentration 30 mM); assay type: functional
Method in brief: (§2)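 Whole blood (human, murine or porcine) incubated 1:1 vol/vol with effector solution at 290–310 mOsM, pH 7, for 60 min at 37 C. Cells then washed three times in 20 mM bis-Tris, pH 7, 308 mOsM. Hb–O2 curves read on a Hemox Analyzer in 20 mM Hemox buffer, pH 7.1–7.2, 37 C. P50 shift in % reported as mean of four values ± SD.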

Mus musculus [4] = species on record: Mus musculus; experiment: In vitro percent P50 value of whole blood of murine was determined after incubation with compound (concentration 30 mM); assay type: functional; method in brief: as §2
[5] = In vitro P50 value of whole blood of procine was determined after incubation with compound (concentration 30 mM); assay type: functional, Sus scrofa; conditions: in the assay text read “concentration 60 mM” for “concentration 30 mM”; method in brief: as §2
Homo sapiens [6] = species on record: Homo sapiens; experiment: In vitro P50 value of whole blood of human was determined after incubation with compound (concentration 30 mM); assay type: functional; method in brief: as §2
Mus musculus [7] = species on record: Mus musculus; experiment: In vitro percent P50 value of whole blood of murine was determined after incubation with compound (concentration 4 mM); assay type: functional; method in brief: as §2
[8] = In vitro percent P50 value of whole blood of procine was determined after incubation with compound (concentration 60 mM); assay type: functional, Sus scrofa; method in brief: as §2
Homo sapiens [9] = species on record: Homo sapiens; experiment: In vitro percent P50 value of whole blood of human was determined after incubation with compound (concentration 60 mM); assay type: functional; method in brief: as §2
Homo sapiens [10] = species on record: Homo sapiens; experiment: In vitro percent P50 value of whole blood of human was determined after incubation with compound (concentration 30 mM); assay type: functional; method in brief: as §2
Mus musculus [11] = species on record: Mus musculus; experiment: In vitro percent P50 value of whole blood of murine was determined after incubation with compound (concentration 60 mM); assay type: functional; method in brief: as §2
[12] = In vitro percent P50 value of free haemoglobin of human was determined after incubation with compound (concentration 60 mM)
[13] = In vitro P50 value of free haemoglobin of human was determined after incubation with compound (concentration 60 mM)
[14] = target: Hemoglobin subunit beta (Sus scrofa) (UniProt P02067); experiment: In vitro percent P50 value of free haemoglobin of procine was determined after incubation with compound (concentration 60 mM); assay type: functional
Method in brief: (§3)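 Porcine free Hb mixed with the effector solution (60 mM; pH adjusted to 6.9–7.1). Hb–O2 dissociation curves recorded on a Hemox Analyzer. P50 is the pO2 at 50% Hb saturation. Shift reported as % change versus control; means of three P50 values.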

[15] = target: Hemoglobin subunit beta (Sus scrofa) (UniProt P02067); experiment: In vitro P50 value of free haemoglobin of procine was determined after incubation with compound (concentration 60 mM); assay type: functional; method in brief: as §3

Hemoglobin beta chain (Mus musculus), sequence (P02089 whole entry): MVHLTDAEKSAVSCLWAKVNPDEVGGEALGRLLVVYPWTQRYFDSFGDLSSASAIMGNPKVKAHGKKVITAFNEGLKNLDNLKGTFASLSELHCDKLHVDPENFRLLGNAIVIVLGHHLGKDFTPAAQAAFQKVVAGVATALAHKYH
Hemoglobin subunit beta (Sus scrofa), sequence (P02067 whole entry): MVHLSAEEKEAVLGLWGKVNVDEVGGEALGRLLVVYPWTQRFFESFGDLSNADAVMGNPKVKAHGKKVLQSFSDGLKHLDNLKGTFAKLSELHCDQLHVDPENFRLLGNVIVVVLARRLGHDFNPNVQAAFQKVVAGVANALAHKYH

Row | SMILES | P50 [1] | P50 [2] | P50 (Mus musculus [3]) [Torr] | P50 (Mus musculus [4]) [%] | other results
1 | CN(C)C1CCCCC1.CN(C)C1CCCCC1.CN(C)C1CCCCC1.CN(C)C1CCCCC1.CN(C)C1CCCCC1.CN(C)C1CCCCC1.O=P1(O)OC2C3OP(=O)(O)OP(=O)(O)OC3C3OP(=O)(O)OP(=O)(O)OC3C2OP(=O)(O)O1 (centres undefined) [listing 1 of 2 here] | 45.1 Torr | 81% | – | – | –
2 | C1CNCCN1.C1CNCCN1.C1CNCCN1.O=P1(O)OC2C3OP(=O)(O)OP(=O)(O)OC3C3OP(=O)(O)OP(=O)(O)OC3C2OP(=O)(O)O1 (centres undefined) [ITPP TRIPIPERAZINIUM SALT] | – | – | 42.3 | 8 | –
3 | NC1CCCCCC1.NC1CCCCCC1.NC1CCCCCC1.NC1CCCCCC1.NC1CCCCCC1.NC1CCCCCC1.O=P1(O)OC2C3OP(=O)(O)OP(=O)(O)OC3C3OP(=O)(O)OP(=O)(O)OC3C2OP(=O)(O)O1 (centres undefined) [listing 1 of 2 here] | – | – | 41.3 | 9 | –
4 | NC1CCCCCCC1.NC1CCCCCCC1.NC1CCCCCCC1.NC1CCCCCCC1.NC1CCCCCCC1.NC1CCCCCCC1.O=P1(O)OC2C3OP(=O)(O)OP(=O)(O)OC3C3OP(=O)(O)OP(=O)(O)OC3C2OP(=O)(O)O1 (centres undefined) [listing 1 of 2 here] | 30.6 Torr | 23% | – | – | –
5 | NC1CCCCCC1.NC1CCCCCC1.NC1CCCCCC1.NC1CCCCCC1.NC1CCCCCC1.NC1CCCCCC1.O=P1(O)OC2C3OP(=O)(O)OP(=O)(O)OC3C3OP(=O)(O)OP(=O)(O)OC3C2OP(=O)(O)O1 (centres undefined) [listing 2 of 2 here] | 43.8 Torr | 76% | – | – | –
6 | O=P1([O-])OC2C3OP(=O)([O-])OP(=O)([O-])OC3C3OP(=O)([O-])OP(=O)([O-])OC3C2OP(=O)([O-])O1.[Na+].[Na+].[Na+].[Na+].[Na+].[Na+] (centres undefined) [ITPP SODIUM SALT] | – | – | – | – | P50 [5]: 44.2 Torr; P50 (Homo sapiens [6]): 30.8 Torr; P50 (Mus musculus [7]): 29%; P50 [8]: 40%; P50 (Homo sapiens [9]): 39%
7 | NC1CCCCCCC1.NC1CCCCCCC1.NC1CCCCCCC1.NC1CCCCCCC1.NC1CCCCCCC1.NC1CCCCCCC1.O=P1(O)OC2C3OP(=O)(O)OP(=O)(O)OC3C3OP(=O)(O)OP(=O)(O)OC3C2OP(=O)(O)O1 (centres undefined) [listing 2 of 2 here] | – | – | 41.7 | 10 | –
8 | O=P1(O)OC2C3OP(=O)(O)OP(=O)(O)OC3C3OP(=O)(O)OP(=O)(O)OC3C2OP(=O)(O)O1.c1ccncc1.c1ccncc1.c1ccncc1.c1ccncc1.c1ccncc1 (centres undefined) [ITPP PYRIDINIUM SALT] | – | – | 42.7 | 13 | P50 (Homo sapiens [6]): 24.3 Torr; P50 (Homo sapiens [10]): 10%
9 | O=P1([O-])OC2C3OP(=O)([O-])OP(=O)([O-])OC3C3OP(=O)([O-])OP(=O)([O-])OC3C2OP(=O)([O-])O1.[Ca+2].[Ca+2].[Ca+2] (centres undefined) | – | – | 55.3 | – | P50 (Mus musculus [11]): 38%; P50 (Homo sapiens [6]): 31 Torr; P50 (Homo sapiens [10]): 25%
10 | C1CNCCN1.C1CNCCN1.C1CNCCN1.C1CNCCN1.C1CNCCN1.C1CNCCN1.O=P1(O)OC2C3OP(=O)(O)OP(=O)(O)OC3C3OP(=O)(O)OP(=O)(O)OC3C2OP(=O)(O)O1 (centres undefined) [ITPP PIPERAZINIUM] | – | – | 41.9 | 7 | –
11 | O=P1(O)OC2C3OP(=O)(O)OP(=O)(O)OC3C3OP(=O)(O)OP(=O)(O)OC3C2OP(=O)(O)O1.c1ccncc1.c1ccncc1.c1ccncc1.c1ccncc1.c1ccncc1 (centres undefined) | 50 Torr | 100% | – | – | P50 [12]: 107%; P50 [13]: 31.6 Torr
12 | O=P1(O)OC2C3OP(=O)(O)OP(=O)(O)OC3C3OP(=O)(O)OP(=O)(O)OC3C2OP(=O)(O)O1 (centres undefined) | 69.7 Torr [middle of 4 runs] | 189% [middle of 4 runs] | – | – | P50 [12]: 225% and 170%; P50 [14]: 209%; P50 [13]: 49.8 Torr and 33.1 Torr; P50 [15]: 68.1 Torr
13 | CN(C)C1CCCCC1.CN(C)C1CCCCC1.CN(C)C1CCCCC1.CN(C)C1CCCCC1.CN(C)C1CCCCC1.CN(C)C1CCCCC1.O=P1(O)OC2C3OP(=O)(O)OP(=O)(O)OC3C3OP(=O)(O)OP(=O)(O)OC3C2OP(=O)(O)O1 (centres undefined) [listing 2 of 2 here] | – | – | 45.5 | 20 | –
